From ChEMBL document CHEMBL4190191, “Cyclic Diarylheptanoids from Corylus avellana Green Leafy Covers: Determination of Their Absolute Configurations and Evaluation of Their Antioxidant and Antimicrobial Activities” (J Nat Prod, 2017)
The source made the active and inactive calls. The rule behind the calls is not given here.

Legend:
Plasma [1] = assay: Antioxidant activity in human plasma assessed as inhibition of H2O2-induced lipid peroxidation at 10 uM after 30 mins by TBARS assay relative to control; format: functional, cell-free
Outline: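 Fresh plasma from medication-free donors was incubated for 30 min at 37 °C with compound (0.1–100 μM) plus 2 mM H2O2. Lipid peroxidation was quantified as TBARS. Data are from 5–9 independent experiments, as mean ± SD.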

Plasma [2] = assay: Antioxidant activity in human plasma assessed as inhibition of H2O2/Fe2+-induced lipid peroxidation at 10 uM after 30 mins by TBARS assay relative to control; format: functional, cell-free
Outline: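 Human donor plasma was incubated for 30 min at 37 °C with compound at 10 μM plus 4.7 mM H2O2, 3.8 mM […] and 2.5 mM EDTA. Peroxidation was read as TBARS concentration.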

A549 = assay: Cytotoxicity against human A549 cells at 10 to 100 uM by MTT assay; format: cell-based; conditions: a549, 100 µM
Outline: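 A549 human lung adenocarcinoma cells were kept in DMEM with 10% FBS, 1% penicillin/streptomycin and 2 mM L-glutamine, at 37 °C under 5% CO2. Viability was measured by MTT assay after exposure to 10–100 μM.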

[3] = Cytotoxicity against human DeFew cells at 10 to 100 uM by MTT assay; format: cell-based
Outline: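 DeFew human B-lymphoma cells were maintained in RPMI 1640 with 10% FBS, 1% penicillin/streptomycin and 2 mM L-glutamine, in humidified 5% CO2 at 37 °C. Cells were exposed to 10–100 μM, and viability was read by MTT.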

Escherichia coli [4] = assay: Antimicrobial activity against Escherichia coli DSM 8579 assessed as growth inhibition at 10 ug per disc after 24 to 48 hrs (reference value: 0 millimeter); format: functional; conditions: read-out: DIZ
Bacillus cereus [5] = assay: Antimicrobial activity against Bacillus cereus DSM 4384 assessed as growth inhibition at 10 ug per disc after 24 to 48 hrs (reference value: 0 millimeter); format: functional; conditions: read-out: DIZ
Bacillus cereus [6] = assay: Antimicrobial activity against Bacillus cereus DSM 4313 assessed as growth inhibition at 10 ug per disc after 24 to 48 hrs (reference value: 0 millimeter); format: functional; conditions: read-out: DIZ
Pseudomonas aeruginosa [7] = assay: Antimicrobial activity against Pseudomonas aeruginosa DSM 50071 assessed as growth inhibition at 10 ug per disc after 24 to 48 hrs (reference value: 0 millimeter); format: functional; conditions: read-out: DIZ
Staphylococcus aureus [8] = assay: Antimicrobial activity against Staphylococcus aureus DSM 25923 assessed as growth inhibition at 10 ug per disc after 24 to 48 hrs (reference value: 0 millimeter); format: functional; conditions: read-out: DIZ
Escherichia coli [9] = assay: Antimicrobial activity against Escherichia coli DSM 8579 assessed as growth inhibition at 20 ug per disc after 24 to 48 hrs (reference value: 0 millimeter); format: functional; conditions: read-out: DIZ
Bacillus cereus [10] = assay: Antimicrobial activity against Bacillus cereus DSM 4384 assessed as growth inhibition at 20 ug per disc after 24 to 48 hrs (reference value: 0 millimeter); format: functional; conditions: read-out: DIZ
Bacillus cereus [11] = assay: Antimicrobial activity against Bacillus cereus DSM 4313 assessed as growth inhibition at 20 ug per disc after 24 to 48 hrs (reference value: 0 millimeter); format: functional; conditions: read-out: DIZ
Pseudomonas aeruginosa [12] = assay: Antimicrobial activity against Pseudomonas aeruginosa DSM 50071 assessed as growth inhibition at 20 ug per disc after 24 to 48 hrs (reference value: 0 millimeter); format: functional; conditions: read-out: DIZ
Staphylococcus aureus [13] = assay: Antimicrobial activity against Staphylococcus aureus DSM 25923 assessed as growth inhibition at 20 ug per disc after 24 to 48 hrs (reference value: 0 millimeter); format: functional; conditions: read-out: DIZ
Bacillus cereus [14] = assay: Antimicrobial activity against Bacillus cereus DSM 4384 assessed as growth inhibition at 40 ug per disc after 24 to 48 hrs (reference value: 0 millimeter); format: functional; conditions: read-out: DIZ
Escherichia coli [15] = assay: Antimicrobial activity against Escherichia coli DSM 8579 assessed as growth inhibition at 40 ug per disc after 24 to 48 hrs (reference value: 0 millimeter); format: functional; conditions: read-out: DIZ
Bacillus cereus [16] = assay: Antimicrobial activity against Bacillus cereus DSM 4313 assessed as growth inhibition at 40 ug per disc after 24 to 48 hrs (reference value: 0 millimeter); format: functional; conditions: read-out: DIZ
Pseudomonas aeruginosa [17] = assay: Antimicrobial activity against Pseudomonas aeruginosa DSM 50071 assessed as growth inhibition at 40 ug per disc after 24 to 48 hrs (reference value: 0 millimeter); format: functional; conditions: read-out: DIZ
Staphylococcus aureus [18] = assay: Antimicrobial activity against Staphylococcus aureus DSM 25923 assessed as growth inhibition at 40 ug per disc after 24 to 48 hrs (reference value: 0 millimeter); format: functional; conditions: read-out: DIZ
Bacillus cereus [19] = assay: Antimicrobial activity against Bacillus cereus DSM 4313 assessed per disc after 24 hrs by resazurin dye-based microtiter-plate assay; format: functional
Outline: (§1)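 Resazurin microtiter-plate broth dilution. Samples in DMSO were twofold serially diluted in Mueller-Hinton broth with isosensitized broth and resazurin indicator. Bacteria were added to about 5 × 10^5 cfu/mL. Ciprofloxacin served as positive control and DMSO as negative control. Plates were run in triplicate at 37 °C for 24 h. MIC is the lowest concentration […].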

Bacillus cereus [20] = assay: Antimicrobial activity against Bacillus cereus DSM 4384 assessed per disc after 24 hrs by resazurin dye-based microtiter-plate assay; format: functional; outline: as §1
Escherichia coli [21] = assay: Antimicrobial activity against Escherichia coli DSM 8579 assessed per disc after 24 hrs by resazurin dye-based microtiter-plate assay; format: functional; outline: as §1
Pseudomonas aeruginosa [22] = assay: Antimicrobial activity against Pseudomonas aeruginosa DSM 50071 assessed per disc after 24 hrs by resazurin dye-based microtiter-plate assay; format: functional; outline: as §1
Staphylococcus aureus [23] = assay: Antimicrobial activity against Staphylococcus aureus DSM 25923 assessed per disc after 24 hrs by resazurin dye-based microtiter-plate assay; format: functional; outline: as §1

Row | Structure (SMILES) | inhibition (Plasma [1]) | inhibition (Plasma [2]) | Activity (A549) | Activity [3] | zone of inhibition at 10 µg/disc (Escherichia coli [4]) [mm] | zone of inhibition at 10 µg/disc (Bacillus cereus [5]) [mm] | zone of inhibition at 10 µg/disc (Bacillus cereus [6]) [mm] | zone of inhibition at 10 µg/disc (Pseudomonas aeruginosa [7]) [mm] | zone of inhibition at 10 µg/disc (Staphylococcus aureus [8]) [mm] | zone of inhibition at 20 µg/disc (Escherichia coli [9]) [mm] | zone of inhibition at 20 µg/disc (Bacillus cereus [10]) [mm] | zone of inhibition at 20 µg/disc (Bacillus cereus [11]) [mm] | zone of inhibition at 20 µg/disc (Pseudomonas aeruginosa [12]) [mm] | zone of inhibition at 20 µg/disc (Staphylococcus aureus [13]) [mm] | zone of inhibition at 40 µg/disc (Bacillus cereus [14]) [mm] | zone of inhibition at 40 µg/disc (Escherichia coli [15]) [mm] | zone of inhibition at 40 µg/disc (Bacillus cereus [16]) [mm] | zone of inhibition at 40 µg/disc (Pseudomonas aeruginosa [17]) [mm] | zone of inhibition at 40 µg/disc (Staphylococcus aureus [18]) [mm] | other results
1 | C[C@@H]1O[C@@H](Oc2c(-c3ccc(O)cc3)oc3cc(O)cc(O)c3c2=O)[C@H](O)[C@H](O)[C@H]1OC(=O)/C=C/c1ccc(O)cc1 | 31.8% | 39.7% | Non-Toxic | Non-Toxic | 3 | 5 | 2.33 | 0 | 5 | 4.33 | 5 | 3.33 | 0 | 6.67 | 9.67 | 8.66 | 5.33 | 9.67 | 10.7 | –
2 | C[C@@H]1O[C@@H](Oc2c(-c3cc(O)c(O)c(O)c3)oc3cc(O)cc(O)c3c2=O)[C@H](O)[C@H](O)[C@H]1O | 44.4% | 34.1% | Non-Toxic | Non-Toxic | – | – | – | – | – | – | – | – | – | – | 0 | 9.67 | 0 | 5 | 6.33 | –
3 | O=C1CCc2ccc(O)c(c2)-c2cc(ccc2O)C[C@@H](O)[C@H](O)[C@H]1O (mixture of isomers) | 32.2% | 24.4% | Non-Toxic | Non-Toxic | 9.33 | 5 | 5 | 4.67 | 0 | 9.67 | 5 | 5 | 4.67 | 0 | 10.7 | 11.7 | 10.7 | 10.7 | 5.67 | MIC (Bacillus cereus [19]): 4 µg; MIC (Bacillus cereus [20]): 4 µg; MIC (Escherichia coli [21]): 10 µg; MIC (Pseudomonas aeruginosa [22]): 10 µg; MIC (Staphylococcus aureus [23]): 30 µg
4 | O=C1CCc2ccc(O[C@@H]3O[C@H](CO)[C@@H](O)[C@H](O)[C@H]3O)c(c2)-c2cc(ccc2O)C[C@@H](O)[C@H](O)[C@H]1O (mixture of isomers) | 14.7% | 23.3% | Non-Toxic | Non-Toxic | 0 | 0 | 0 | 0 | 0 | 0 | 0 | 0 | 0 | 0 | 0 | 0 | 5 | 9 | 11.3 | MIC (Bacillus cereus [19]): 30 µg; MIC (Bacillus cereus [20]): 50 µg; MIC (Escherichia coli [21]): 50 µg; MIC (Pseudomonas aeruginosa [22]): 30 µg; MIC (Staphylococcus aureus [23]): 30 µg
5 | O=C(O)CC(O)(CC(=O)O)C(=O)O [CITRIC ACID] | inactive | inactive | Non-Toxic | Non-Toxic | – | – | – | – | – | – | – | – | – | – | 0 | 10.7 | 10 | 9.33 | 10.7 | –
6 | COc1cc(/C=C/C(=O)CC(=O)/C=C/c2ccc(O)c(OC)c2)ccc1O | 21.1% | 22.9% | – | – | – | – | – | – | – | – | – | – | – | – | – | – | – | – | – | –
7 | O=C(/C=C/c1ccc(O)c(O)c1)O[C@@H]1C[C@](O)(C(=O)O)C[C@@H](OC(=O)/C=C/c2ccc(O)c(O)c2)[C@H]1O | 24.2% | 25.5% | Non-Toxic | Non-Toxic | – | – | – | – | – | – | – | – | – | – | 0 | 8.33 | 0 | 0 | 6.67 | –
8 | COC(=O)CC(O)(CC(=O)OC)C(=O)OC | inactive | inactive | Non-Toxic | Non-Toxic | – | – | – | – | – | – | – | – | – | – | 0 | 11.3 | 0 | 6.67 | 11.3 | –
9 | O=C1/C=C/CCc2ccc(O[C@@H]3O[C@H](CO)[C@@H](O)[C@H](O)[C@H]3O)c(c2)-c2cc(ccc2O[C@H]2OC[C@H](O)[C@H](O)[C@H]2O)CC1 (mixture of isomers) | 12.6% | 18.1% | Non-Toxic | Non-Toxic | – | – | – | – | – | – | – | – | – | – | 0 | 10 | 5 | 4.67 | 10 | –
10 | COC(=O)CC(O)(CC(=O)O)C(=O)O (stereo unspecified) | inactive | inactive | Non-Toxic | Non-Toxic | – | – | – | – | – | – | – | – | – | – | 0 | 10 | 5.67 | 0 | 10.7 | –
11 | O=C1Cc2ccc(O)c(c2)-c2cc(ccc2O)C[C@@H](O)[C@@H](O)[C@@H](O)[C@H]1O (mixture of isomers) | 33.3% | 14.4% | Non-Toxic | Non-Toxic | 4.67 | 5.67 | 5.67 | 5 | 6.33 | 10 | 9.67 | 9.67 | 8.67 | 10 | 11.3 | 10.3 | 10.7 | 10 | 10.7 | MIC (Bacillus cereus [19]): 5 µg; MIC (Bacillus cereus [20]): 5 µg; MIC (Escherichia coli [21]): 10 µg; MIC (Pseudomonas aeruginosa [22]): 10 µg; MIC (Staphylococcus aureus [23]): 30 µg
12 | C[C@@H]1O[C@@H](Oc2c(-c3ccc(O)cc3)oc3cc(O)cc(O)c3c2=O)[C@H](O)[C@H](O)[C@H]1O [AFZELIN] | 5.7% | 20.1% | Non-Toxic | Non-Toxic | – | – | – | – | – | – | – | – | – | – | 5 | 10 | 0 | 4 | 10.3 | –
